Measurements from ChEMBL document CHEMBL1833793 (Bioorg Med Chem Lett, 2011).

How the values were obtained:
[1] = target: T1, Neuropeptide Y receptor type 2 (Homo sapiens, UniProt P49146); experiment: Antagonist activity at human NPY2 receptor assessed as calcium mobilization by FLIPR assay; format: functional
T1 sequence (P49146 whole entry): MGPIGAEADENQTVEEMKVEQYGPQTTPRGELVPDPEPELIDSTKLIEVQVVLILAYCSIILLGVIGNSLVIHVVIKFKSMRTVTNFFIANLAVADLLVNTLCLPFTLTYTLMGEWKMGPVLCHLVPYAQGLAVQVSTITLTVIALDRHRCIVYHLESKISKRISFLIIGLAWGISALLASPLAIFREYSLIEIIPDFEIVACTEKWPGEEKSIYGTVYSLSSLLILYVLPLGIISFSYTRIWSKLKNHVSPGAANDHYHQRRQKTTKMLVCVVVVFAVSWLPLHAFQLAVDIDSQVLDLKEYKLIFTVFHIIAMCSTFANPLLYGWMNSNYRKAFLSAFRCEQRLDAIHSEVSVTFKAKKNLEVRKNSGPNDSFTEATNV

[2] = target: Neuropeptide Y receptor type 4 (Homo sapiens, UniProt P50391); experiment: Antagonist activity at human NPY4 receptor assessed as calcium mobilization by FLIPR assay; format: functional
Neuropeptide Y receptor type 4, sequence (P50391 whole entry): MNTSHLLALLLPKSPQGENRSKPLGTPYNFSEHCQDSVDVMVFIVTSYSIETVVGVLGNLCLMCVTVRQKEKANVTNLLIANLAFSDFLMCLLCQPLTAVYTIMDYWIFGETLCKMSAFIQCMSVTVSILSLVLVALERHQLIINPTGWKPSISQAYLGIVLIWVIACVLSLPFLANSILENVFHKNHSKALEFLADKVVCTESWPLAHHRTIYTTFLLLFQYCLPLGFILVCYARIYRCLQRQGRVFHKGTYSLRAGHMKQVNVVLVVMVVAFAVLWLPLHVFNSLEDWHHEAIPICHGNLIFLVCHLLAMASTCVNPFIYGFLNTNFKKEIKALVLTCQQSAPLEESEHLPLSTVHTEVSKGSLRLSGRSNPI

Liver microsomes [3] = experiment: Intrinsic clearance in human liver microsome; format: ADME
Liver microsomes [4] = experiment: Intrinsic clearance in rat liver microsome; format: ADME
[5] = Plasma concentration in rat at 10 mg/kg, po after 4 hrs; format: ADME, organism-based; parameters: dose 10 mg/kg, route oral
In short: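 Single oral dose of 10 mg/kg in rats, two animals. Plasma was sampled at 4 h and the two values averaged. LOQ 2 ng/mL.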

[6] = target: Voltage-gated inwardly rectifying potassium channel KCNH2 (Homo sapiens, UniProt Q12809); experiment: Inhibition of human ERG by patch-clamp assay
Voltage-gated inwardly rectifying potassium channel KCNH2, sequence (Q12809 whole entry): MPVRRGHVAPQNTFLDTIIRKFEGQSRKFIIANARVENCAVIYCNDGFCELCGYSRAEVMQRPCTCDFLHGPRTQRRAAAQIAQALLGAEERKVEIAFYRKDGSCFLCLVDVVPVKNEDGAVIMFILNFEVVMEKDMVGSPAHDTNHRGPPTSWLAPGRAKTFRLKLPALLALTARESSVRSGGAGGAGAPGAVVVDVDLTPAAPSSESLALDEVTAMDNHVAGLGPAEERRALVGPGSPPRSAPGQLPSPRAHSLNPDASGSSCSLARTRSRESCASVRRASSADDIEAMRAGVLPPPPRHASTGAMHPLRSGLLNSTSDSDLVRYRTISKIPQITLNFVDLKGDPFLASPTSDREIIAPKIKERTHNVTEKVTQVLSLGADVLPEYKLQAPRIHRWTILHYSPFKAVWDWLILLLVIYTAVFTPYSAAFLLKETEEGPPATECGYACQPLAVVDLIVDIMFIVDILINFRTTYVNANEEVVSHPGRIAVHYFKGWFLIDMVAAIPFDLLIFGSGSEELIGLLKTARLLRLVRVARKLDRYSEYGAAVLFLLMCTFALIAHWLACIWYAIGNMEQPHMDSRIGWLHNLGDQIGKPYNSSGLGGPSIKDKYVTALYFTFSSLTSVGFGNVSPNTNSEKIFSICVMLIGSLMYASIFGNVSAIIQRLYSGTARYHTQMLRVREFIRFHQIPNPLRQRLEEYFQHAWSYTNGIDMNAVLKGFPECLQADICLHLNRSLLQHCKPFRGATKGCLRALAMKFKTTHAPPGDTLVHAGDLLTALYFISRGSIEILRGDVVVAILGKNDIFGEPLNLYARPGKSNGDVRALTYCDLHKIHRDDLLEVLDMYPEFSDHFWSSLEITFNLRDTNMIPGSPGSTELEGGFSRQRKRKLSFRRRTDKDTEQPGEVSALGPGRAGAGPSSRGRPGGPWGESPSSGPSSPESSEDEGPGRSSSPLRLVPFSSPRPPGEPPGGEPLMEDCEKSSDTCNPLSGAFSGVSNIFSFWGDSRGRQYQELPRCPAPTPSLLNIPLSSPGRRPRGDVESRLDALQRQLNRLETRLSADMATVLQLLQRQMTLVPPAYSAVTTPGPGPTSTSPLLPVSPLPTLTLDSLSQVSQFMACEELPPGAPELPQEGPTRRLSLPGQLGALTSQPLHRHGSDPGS

[7] = Plasma protein binding in rat; format: ADME, cell-free; settings: read-out: PPB (converted)
Cytochrome P450 1A2 = target: T2, Cytochrome P450 1A2 (Homo sapiens, UniProt P05177); experiment: Inhibition of CYP1A2; format: ADME
T2 sequence (P05177 whole entry): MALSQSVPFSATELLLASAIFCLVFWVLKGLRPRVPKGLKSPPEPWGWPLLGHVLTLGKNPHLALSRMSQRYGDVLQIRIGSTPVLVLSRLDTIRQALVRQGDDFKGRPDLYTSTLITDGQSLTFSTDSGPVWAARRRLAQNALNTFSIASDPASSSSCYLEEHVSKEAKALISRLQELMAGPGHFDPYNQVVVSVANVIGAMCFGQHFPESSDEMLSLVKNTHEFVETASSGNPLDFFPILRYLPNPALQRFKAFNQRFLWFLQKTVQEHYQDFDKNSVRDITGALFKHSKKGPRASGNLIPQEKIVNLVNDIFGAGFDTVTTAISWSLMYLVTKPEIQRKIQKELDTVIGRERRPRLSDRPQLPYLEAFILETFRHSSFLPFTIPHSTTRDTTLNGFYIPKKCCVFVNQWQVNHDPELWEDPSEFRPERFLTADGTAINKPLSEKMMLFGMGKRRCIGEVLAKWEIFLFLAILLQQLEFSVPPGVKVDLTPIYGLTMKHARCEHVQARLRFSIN

Cytochrome P450 2D6 = Cytochrome P450 2D6 (Homo sapiens, UniProt P10635); experiment: Inhibition of CYP2D6; format: ADME
Cytochrome P450 2D6, sequence (P10635 whole entry): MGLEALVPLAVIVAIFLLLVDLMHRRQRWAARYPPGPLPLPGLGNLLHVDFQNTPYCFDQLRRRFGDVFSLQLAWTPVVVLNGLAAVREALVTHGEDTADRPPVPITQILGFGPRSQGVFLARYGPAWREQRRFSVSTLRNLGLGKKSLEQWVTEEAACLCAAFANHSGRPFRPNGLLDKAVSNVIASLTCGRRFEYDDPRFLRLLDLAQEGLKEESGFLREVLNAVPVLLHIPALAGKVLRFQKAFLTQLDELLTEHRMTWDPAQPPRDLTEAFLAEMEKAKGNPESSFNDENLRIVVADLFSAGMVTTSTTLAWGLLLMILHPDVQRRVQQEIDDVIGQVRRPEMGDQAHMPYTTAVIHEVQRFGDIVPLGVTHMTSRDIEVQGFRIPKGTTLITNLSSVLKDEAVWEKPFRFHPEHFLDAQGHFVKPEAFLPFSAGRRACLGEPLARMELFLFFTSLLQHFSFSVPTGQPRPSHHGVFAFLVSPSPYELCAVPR

[8] = Half life in Sprague-Dawley rat at 1 mg/kg, iv and 2 mg/kg, po by HPLC analysis; format: ADME, organism-based; settings: in vivo
In short: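 Cannulated (jugular and carotid) male Sprague-Dawley rats, 200–250 g, n = 2; 1 mg/kg iv and 2 mg/kg po crossover after 24 h washout; dosed in 20% β-cyclodextrin pH-adjusted with methanesulfonic acid; 12 serial blood samples over 24 h; plasma by LC-MS/MS; noncompartmental analysis.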

[9] = Plasma concentration in cPP-induced feeding rat model at 3 mg/kg, po after 1 hr; format: ADME, organism-based; parameters: dose 3 mg/kg, route oral
In short: (§1)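 Satellite rats (n = 2/dose) sampled each week alongside the cPP feeding test; Lu-series dosed po at 3, 10 or 30 mg/kg as suspension in 20% HP-β-cyclodextrin; plasma (ng/mL) and brain tissue (ng/g) levels taken at 1, 2, 4, 6 and 24 h post-dose; mean ± SD reported.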

[10] = Plasma concentration in cPP-induced feeding rat model at 3 mg/kg, po after 2 hrs; format: ADME, organism-based; parameters: dose 3 mg/kg, route oral; in short: as §1
[11] = Plasma concentration in cPP-induced feeding rat model at 10 mg/kg, po after 1 hr; format: ADME, organism-based; parameters: dose 10 mg/kg, route oral; in short: as §1
[12] = Drug uptake in brain of cPP-induced feeding rat model at 10 mg/kg, po after 1 hr; format: ADME, organism-based; parameters: dose 10 mg/kg, route oral; settings: read-out: Drug uptake; in short: as §1
[13] = Plasma concentration in cPP-induced feeding rat model at 30 mg/kg, po after 2 hrs; format: ADME, organism-based; parameters: dose 30 mg/kg, route oral
In short: (§2)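 Satellite rats (n = 2/dose per week), cannulated in the lateral cerebral ventricle for the feeding study, dosed orally at 3, 10 or 30 mg/kg as a suspension in 20% HP-β-cyclodextrin. Plasma was sampled 1, 2, 4, 6 or 24 h after dosing, alongside i.c.v. cPP (0.6 nmol) feeding tests. Values are given as mean with SD.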

[14] = Plasma concentration in cPP-induced feeding rat model at 30 mg/kg, po after 4 hrs; format: ADME, organism-based; parameters: dose 30 mg/kg, route oral; in short: as §2
[15] = Drug uptake in brain of cPP-induced feeding rat model at 30 mg/kg, po after 4 hrs; format: ADME, organism-based; parameters: dose 30 mg/kg, route oral; settings: read-out: Drug uptake; in short: as §1
[16] = target: T3, Neuropeptide Y receptor type 5 (Rattus norvegicus, UniProt Q63634); experiment: Antagonist activity at rat NPY5 receptor; format: functional
T3 sequence (Q63634 whole entry): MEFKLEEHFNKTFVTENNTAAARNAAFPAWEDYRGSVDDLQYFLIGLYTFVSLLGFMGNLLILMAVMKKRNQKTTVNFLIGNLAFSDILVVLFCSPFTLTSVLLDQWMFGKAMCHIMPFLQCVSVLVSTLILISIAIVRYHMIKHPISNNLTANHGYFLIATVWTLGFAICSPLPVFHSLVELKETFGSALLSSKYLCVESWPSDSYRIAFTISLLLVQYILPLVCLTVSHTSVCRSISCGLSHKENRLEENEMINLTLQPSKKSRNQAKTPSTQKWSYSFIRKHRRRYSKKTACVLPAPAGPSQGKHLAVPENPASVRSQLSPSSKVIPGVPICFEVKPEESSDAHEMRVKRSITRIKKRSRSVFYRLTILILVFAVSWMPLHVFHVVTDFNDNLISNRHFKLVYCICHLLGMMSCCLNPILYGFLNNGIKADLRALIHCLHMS

Rattus norvegicus = experiment: Antistress activity against chronic mild stress Sprague-Dawley rat model assessed as increase in sucrose consumption at 10 mg/kg, ip bid measured after 4 weeks; format: functional; settings: route intraperitoneal
[17] = Tmax in mouse at 1 mg/kg, iv and 2 mg/kg, po by HPLC analysis; format: ADME, organism-based; settings: in vivo
[18] = Volume of distribution at steady state in mouse at 1 mg/kg, iv and 2 mg/kg, po by HPLC analysis; format: ADME, organism-based; settings: in vivo, read-out: Vdss

With CS(=O)(=O)NC[C@H]1CC[C@H](Nc2nc3c(s2)CCSc2ccccc2-3)CC1 as the compound, how does the IC50 [1] read?
Its IC50 is greater than 1000 nM.

What about the IC50 [2] of the same compound?
The IC50 was greater than 1000 nM.

And the CL (Liver microsomes [3])?
The CL was 2.5 L/min.

What about the CL (Liver microsomes [4]) of the same compound?
Its CL is 40 mL/min.

What about the concentration at 4 h [5] of the same compound?
Its concentration at 4 h is 320 ng/mL.

What about the IC50 [6] of the same compound?
Its IC50 is greater than 10000 nM.

What about the fraction unbound [7] of the same compound?
The fraction unbound was 0.006.

What about the IC50 (Cytochrome P450 1A2) of the same compound?
The IC50 was greater than 10000 nM.

And the IC50 (Cytochrome P450 2D6)?
The IC50 was greater than 10000 nM.

What about the half-life [8] of the same compound?
The half-life was 6.3 h.

And the concentration at 1 h [9]?
Its concentration at 1 h is 54 ng/mL.

And the concentration at 2 h [10]?
Its concentration at 2 h is 87 ng/mL.

What about the concentration at 1 h [11] of the same compound?
The concentration at 1 h was 159 ng/mL.

What about the concentration at 1 h [12] of the same compound?
The concentration at 1 h was 179 ng/g.

And the concentration at 2 h [13]?
Its concentration at 2 h is 337 ng/mL.

What about the concentration at 4 h [14] of the same compound?
The concentration at 4 h was 519 ng/mL.

And the concentration at 4 h [15]?
The concentration at 4 h was 643 ng/g.

And the Ki [16]?
Its Ki is 1.4 nM.

And the Activity (Rattus norvegicus)?
The Activity was greater than 10%.

And the Tmax [17]?
The Tmax was 1.3 h.

And the Vd [18]?
The Vd was 3.6 L/kg.
